Common to all, as to format: functional
Assay [1] has as its system Bacillus subtilis. As to the kind of experiment: Antibacterial activity against Bacillus subtilis NCIM 2063 at 100 ug/disk after 24 hrs by agar disk diffusion method. The following applies: NCIM 2063, 24 h, read-out: IZ. The method, boiled down:
(§1)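 Agar disc diffusion on nutrient agar plates pre-inoculated with each bacterium. Sterile 6 mm filter-paper discs were moistened with compound in DMSO at the stated per-disc amount. Plates were incubated at 37 °C, and the growth-inhibition zone diameter was read after 24 h. Each determination was run in triplicate, and the mean of three independent readings is reported.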

Assay [2] concerns Proteus vulgaris. The assay can be described thus: Antibacterial activity against Proteus vulgaris NCIM 2027 at 100 ug/disk after 24 hrs by agar disk diffusion method. As to conditions: NCIM 2027, 24 h, read-out: IZ. The method, boiled down: as §1
Assay [3] deals with Radical scavenging activity. As to the kind of experiment: Antioxidant activity assessed as DPPH free radical scavenging activity at 100 uM after 20 mins. The method, boiled down: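 DPPH scavenging: compound solutions were added to DPPH in dioxane/ethanol and kept at ambient temperature for 20 min. Absorbance was read at 517 nm. The test–control difference was expressed as percent DPPH radical scavenging.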

Assay [4] has as its system Staphylococcus aureus. The assay can be described thus: Antibacterial activity against Staphylococcus aureus NCIM 5021 at 200 ug/disk after 24 hrs by agar disk diffusion method. The following applies: NCIM 5021, 24 h, read-out: IZ. The method, boiled down:
as §1

Assay [5] has as its system Klebsiella pneumoniae. As to the kind of experiment: Antibacterial activity against Klebsiella pneumoniae NCIM 2957 at 100 ug/disk after 24 hrs by agar disk diffusion method. The following applies: NCIM 2957, 24 h, read-out: IZ. The method, boiled down:
as §1

Assay [6] deals with Staphylococcus aureus. The assay can be described thus: Antibacterial activity against Staphylococcus aureus NCIM 5021 at 100 ug/disk after 24 hrs by agar disk diffusion method. As to conditions: NCIM 5021, 24 h, read-out: IZ. The method, boiled down: as §1
Assay [7] relates to Curvularia lunata. As to the kind of experiment: Antifungal activity against Curvularia lunata NCIM 716 after 48 hrs by microdilution susceptibility method. The following applies: NCIM 716, 48 h. The method, boiled down: (§2)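 Broth microdilution MIC; fungal suspensions were inoculated into wells containing compound dissolved in DMSO. Incubation was at 36 °C for 48 h. MIC was recorded as the lowest concentration with no turbidity. Ketoconazole was the reference antifungal.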

Assay [8] deals with Fusarium solani. As to the kind of experiment: Antifungal activity against Fusarium solani NCIM 1330 after 48 hrs by microdilution susceptibility method. As to conditions: NCIM 1330, 48 h. The method, boiled down: as §2
The test system of assay [9] is Fusarium solani. The assay can be described thus: Antifungal activity against Fusarium solani NCIM 1330 at 100 ug/disk after 48 hrs by agar disk diffusion method. The following applies: NCIM 1330, 48 h, read-out: IZ. The method, boiled down:
(§3)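 Fungal disc diffusion on nutrient agar plates pre-inoculated with each fungus. 6 mm sterile paper discs carried the compound in DMSO at the stated amount per disc. Plates were held at 37 °C, and inhibition-zone diameter was measured after 48 h. Values are the mean of three independent triplicate readings.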

For assay [10], the system named is Staphylococcus aureus. As to the kind of experiment: Antibacterial activity against Staphylococcus aureus NCIM 5021 after 24 hrs by microdilution susceptibility method. The following applies: NCIM 5021, 24 h. The method, boiled down:
(§4)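 MIC by microdilution susceptibility; compounds in DMSO, bacterial suspensions inoculated into wells. Incubation was at 36 °C for 24 h. MIC is the lowest compound concentration showing no turbidity. Chloramphenicol served as reference antibacterial.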

Assay [11] relates to Klebsiella pneumoniae. The assay can be described thus: Antibacterial activity against Klebsiella pneumoniae NCIM 2957 after 24 hrs by microdilution susceptibility method. As to conditions: NCIM 2957, 24 h. The method, boiled down: as §4
For assay [12], the system named is Curvularia lunata. As to the kind of experiment: Antifungal activity against Curvularia lunata NCIM 716 at 200 ug/disk after 48 hrs by agar disk diffusion method. The following applies: NCIM 716, 48 h, read-out: IZ. The method, boiled down: as §3
Assay [13] deals with Bacillus subtilis. As to the kind of experiment: Antibacterial activity against Bacillus subtilis NCIM 2063 after 24 hrs by microdilution susceptibility method. As to conditions: NCIM 2063, 24 h. The method, boiled down: as §4
In assay [14] the test system is Proteus vulgaris. The assay can be described thus: Antibacterial activity against Proteus vulgaris NCIM 2027 at 200 ug/disk after 24 hrs by agar disk diffusion method. As to conditions: NCIM 2027, 24 h, read-out: IZ. The method, boiled down:
as §1

For assay [15], the system named is Aspergillus niger. The assay can be described thus: Antifungal activity against Aspergillus niger NCIM 596 at 100 ug/disk after 48 hrs by agar disk diffusion method. The following applies: NCIM 596, 48 h, read-out: IZ. The method, boiled down: as §3
Assay [16] deals with Proteus vulgaris. The assay can be described thus: Antibacterial activity against Proteus vulgaris NCIM 2027 after 24 hrs by microdilution susceptibility method. The following applies: NCIM 2027, 24 h. The method, boiled down: as §4
Assay [17] concerns Klebsiella pneumoniae. As to the kind of experiment: Antibacterial activity against Klebsiella pneumoniae NCIM 2957 at 200 ug/disk after 24 hrs by agar disk diffusion method. The following applies: NCIM 2957, 24 h, read-out: IZ. The method, boiled down: as §1
Assay [18] deals with Fusarium solani. The assay can be described thus: Antifungal activity against Fusarium solani NCIM 1330 at 200 ug/disk after 48 hrs by agar disk diffusion method. The following applies: NCIM 1330, 48 h, read-out: IZ. The method, boiled down: as §3
For assay [19], the system named is Bacillus subtilis. The assay can be described thus: Antibacterial activity against Bacillus subtilis NCIM 2063 at 200 ug/disk after 24 hrs by agar disk diffusion method. The following applies: NCIM 2063, 24 h, read-out: IZ. The method, boiled down: as §1
For assay [20], the system named is Aspergillus niger. The assay can be described thus: Antifungal activity against Aspergillus niger NCIM 596 at 200 ug/disk after 48 hrs by agar disk diffusion method. As to conditions: NCIM 596, 48 h, read-out: IZ. The method, boiled down: as §3
Assay [21] deals with Aspergillus niger. As to the kind of experiment: Antifungal activity against Aspergillus niger NCIM 596 after 48 hrs by microdilution susceptibility method. The following applies: NCIM 596, 48 h. The method, boiled down: as §2
The nature of assay [22]: Antioxidant activity assessed as nitric oxide production at 100 uM after 120 mins by Griess reagent method. The method, boiled down:
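Nitric oxide assay with Griess read-out. At intervals, 0.5 ml of incubation solution was mixed with 0.5 ml Griess reagent (1% sulfanilamide, 0.1% N-naphthylethylenediamine dihydrochloride, 2% o-phosphoric acid in water). The control received an equal amount of solvent and was handled identically.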

Assay [23] relates to Curvularia lunata. As to the kind of experiment: Antifungal activity against Curvularia lunata NCIM 716 at 100 ug/disk after 48 hrs by agar disk diffusion method. As to conditions: NCIM 716, 48 h, read-out: IZ. The method, boiled down:
as §3

In brackets after ≈: the same amount, converted by molar mass.

`NC1=NN=C(N)C1C(CC(=O)c1ccc(Cl)cc1)C(=O)c1ccc(Cl)cc1` (centres undefined): the zone of inhibition at 100 µg/disc worked out at 28 mm with Bacillus subtilis [1]; 25 mm in the assay on Proteus vulgaris [2]; 28 mm in the assay with Klebsiella pneumoniae [5]; 31 mm in the assay on Staphylococcus aureus [6]; 33 mm with Fusarium solani [9]; 32 mm in the assay on Aspergillus niger [15]. Moreover, the zone of inhibition at 100 µg/disc in the assay on Curvularia lunata [23] is 34 mm. For the same compound, the inhibition came out at 91.7% in [3] and 90.7% in assay [22]. The zone of inhibition at 200 µg/disc with Staphylococcus aureus [4] was found to be 33 mm; in the assay with Curvularia lunata [12] it was 36 mm; with Proteus vulgaris [14] it was 28 mm; in the assay with Klebsiella pneumoniae [17], 30 mm; in the assay with Fusarium solani [18], 37 mm; with Bacillus subtilis [19], 32 mm. Also, the zone of inhibition at 200 µg/disc in the assay on Aspergillus niger [20] was determined as 33 mm. Also, the MIC amounted to 200 µg/mL (≈ 496 µM) against Curvularia lunata [7]; 200 µg/mL (≈ 496 µM) in the assay with Fusarium solani [8]; 100 µg/mL (≈ 248 µM) with Staphylococcus aureus [10]; 100 µg/mL (≈ 248 µM) in the assay with Klebsiella pneumoniae [11]; 100 µg/mL (≈ 248 µM) in the assay with Bacillus subtilis [13]; 100 µg/mL (≈ 248 µM) against Proteus vulgaris [16]. Besides, it took 200 µg/mL (≈ 496 µM) to inhibit growth against Aspergillus niger [21] (MIC).
`NC1=NN=C(N)C1C(CS(=O)(=O)c1ccc(Cl)cc1)S(=O)(=O)c1ccc(Cl)cc1` (centres undefined): the zone of inhibition at 100 µg/disc came to 35 mm with Bacillus subtilis [1]; 31 mm in the assay with Proteus vulgaris [2]; 30 mm in the assay with Klebsiella pneumoniae [5]; 34 mm with Staphylococcus aureus [6]; 35 mm in the assay with Fusarium solani [9]; 32 mm with Aspergillus niger [15]. The zone of inhibition at 100 µg/disc in the assay with Curvularia lunata [23] worked out at 34 mm. The inhibition in [3] and in [22] was 92.4% each time. The zone of inhibition at 200 µg/disc with Staphylococcus aureus [4] is 36 mm; in the assay with Curvularia lunata [12], 38 mm; with Proteus vulgaris [14], 33 mm; in the assay on Klebsiella pneumoniae [17] it was 32 mm; with Fusarium solani [18], 39 mm; in the assay on Bacillus subtilis [19], 37 mm. Moreover, the zone of inhibition at 200 µg/disc in the assay on Aspergillus niger [20] turned out to be 35 mm. Also, the minimal inhibitory concentration (MIC) in the assay on Curvularia lunata [7] turned out to be 100 µg/mL (≈ 210 µM); against Fusarium solani [8], 200 µg/mL (≈ 421 µM); with Staphylococcus aureus [10], 25 µg/mL (≈ 52.6 µM); with Klebsiella pneumoniae [11], 50 µg/mL (≈ 105 µM); in the assay on Bacillus subtilis [13], 25 µg/mL (≈ 52.6 µM); with Proteus vulgaris [16] it was 50 µg/mL (≈ 105 µM). Also, the MIC in the assay with Aspergillus niger [21] came out at 100 µg/mL (≈ 210 µM).
Turning to `N=C1ON=C(N)C1C(CC(=O)c1ccc(Cl)cc1)C(=O)c1ccc(Cl)cc1` (centres undefined), the zone of inhibition at 100 µg/disc in the assay on Bacillus subtilis [1] amounted to 28 mm; with Proteus vulgaris [2], 25 mm; with Klebsiella pneumoniae [5] it was 25 mm; in the assay on Staphylococcus aureus [6], 29 mm; in the assay with Fusarium solani [9], 33 mm; in the assay on Aspergillus niger [15], 26 mm. In addition, the zone of inhibition at 100 µg/disc in the assay on Curvularia lunata [23] was 32 mm. Also, the inhibition turned out to be 89.6% in assay [3] and 90.3% in assay [22]. The zone of inhibition at 200 µg/disc was determined as 32 mm with Staphylococcus aureus [4]; 34 mm in the assay on Curvularia lunata [12]; 26 mm in the assay on Proteus vulgaris [14]; 27 mm with Klebsiella pneumoniae [17]; 35 mm with Fusarium solani [18]; 30 mm with Bacillus subtilis [19]. Also, in the assay with Aspergillus niger [20], the zone of inhibition at 200 µg/disc turned out to be 28 mm. Further, the minimum inhibitory concentration (MIC) with Curvularia lunata [7] was found to be 100 µg/mL (≈ 247 µM); with Fusarium solani [8], 100 µg/mL (≈ 247 µM); against Staphylococcus aureus [10] it was 50 µg/mL (≈ 124 µM); with Klebsiella pneumoniae [11] it was 100 µg/mL (≈ 247 µM); against Bacillus subtilis [13] it was 50 µg/mL (≈ 124 µM); against Proteus vulgaris [16], 200 µg/mL (≈ 495 µM). The compound also returned an MIC against Aspergillus niger [21] of 100 µg/mL (≈ 247 µM).

Source of the values: ChEMBL document CHEMBL1155297, “Synthesis, antimicrobial and antioxidant activities of substituted pyrazoles, isoxazoles, pyrimidine and thioxopyrimidine derivatives” (2009).
